# Test results: ChEMBL document CHEMBL1132961 (J Med Chem, 2000)
# Tests used:
# [1] = Concentration which elicits cytotoxicity in 50% of uninfected human lymphocyte derived CEM cells; type: cell-based, CCRF-CEM; details: uninfected CCRF-CEM cells, read-out: TC50 (the source's name)
# How it was run: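 Cytotoxicity measured in uninfected human lymphocyte-derived CEM cells by XTT protocol.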
# [2] = molecular target: T1, Human immunodeficiency virus type 1 protease (Human immunodeficiency virus 1, UniProt Q72874); assay: Activity of potent nonpeptidic inhibitor against protease
# How it was run: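 Incubated with 40 µM His-Lys-Ala-Arg-Val-Leu-(p-NO₂-Phe)-Glu-Ala-Nle-Ser-NH₂ in 1.0% DMSO, pH 6.2 MES buffer (DTT, NaCl, EDTA, PEG 8000) for 60 min at 37 °C, then TFA quench. Substrate and product separated by reverse-phase HPLC, read at 220 nm. % control = conversion with inhibitor / conversion without × 100; IC50 derived.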
# [3] = molecular target: T1, Human immunodeficiency virus type 1 protease; assay: Tested for binding affinity against HIV protease
# [4] = system: Human immunodeficiency virus 1; assay: Effective concentration at which 50% of the HIV-IIIB-infected human lymphocyte-derived CEM cells protected from HIV-1 infection
# [5] = Tested for maximum plasma concentration in mice; type: ADME, organism-based; details: mouse
# How it was run: (§1)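 Mice dosed orally by gavage at 25 mg/kg. Vehicle was usually 20% 0.1 N NaOH/80% 0.5% methylcellulose, and in two cases 20% 0.1 N NaOH/80% PEG 400. Plasma Cmax and AUC measured; AUC not determined where Cmax was too low.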
# [6] = Half-life period in rat; type: ADME, organism-based; details: in vivo
# How it was run: (§2)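 Rats given 10 mg/kg orally in NaOH solution buffered to pH 7.4. Plasma Cmax, T1/2 and AUC determined.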
# [7] = AUC value in rat; type: ADME; details: plasma; how it was run: as §2
# [8] = Tested for maximum plasma concentration in rats; type: ADME, organism-based; details: rat; how it was run: as §2
# [9] = Effective concentration required for antiviral activity against HIV-1 144-44 in PBMC cells; type: functional, cell-based; details: Homo sapiens
# How it was run: (§3)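 PBMC cells infected with HIV-1 clinical isolates, using an XTT cytopathic assay similar to the CEM assay. EC50 read as protection from viral cytopathic effect.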
# [10] = Effective concentration required for antiviral activity against HIV-1 RoJo in PBMC cells; type: functional, cell-based; details: Homo sapiens; how it was run: as §3
# [11] = Effective concentration required for antiviral activity against HIV-1 SLKA in PBMC cells; type: functional, cell-based; details: Homo sapiens; how it was run: as §3
# [12] = Effective concentration required for antiviral activity against HIV-1 TEKI in PBMC cells; type: functional, cell-based; details: Homo sapiens; how it was run: as §3
# [13] = Effective concentration required for antiviral activity against HIV-1 WeJo in PBMC cells; type: functional, cell-based; details: Homo sapiens; how it was run: as §3
# [14] = Tested for cytotoxic activity against HIV-1 144-44 in PBMC cells; type: cell-based; details: human, read-out: TC50 (the source's name)
# [15] = Effective concentration required for antiviral activity against HIV-1 1002-60 in PBMC cells; type: functional, cell-based; details: Homo sapiens; how it was run: as §3
# [16] = Effective concentration required for antiviral activity against HIV-1 1026-60 in PBMC cells; type: functional, cell-based; details: Homo sapiens; how it was run: as §3
# [17] = Tested for cytotoxic activity against HIV-1 1002-60 in PBMC cells; type: cell-based; details: human, read-out: TC50 (the source's name)
# [18] = Tested for cytotoxic activity against HIV-1 1026-60 in PBMC cells; type: cell-based; details: human, read-out: TC50 (the source's name)
# [19] = AUC value in mice; type: ADME, organism-based; details: mouse, plasma; how it was run: as §1
# CYP2C9 [20] = molecular target: T2, CYP2C9 (Homo sapiens, UniProt P11712); assay: Residual activity of cytochrome P450 at 10 uM
# CYP2D6 [21] = molecular target: T3, CYP2D6 (Homo sapiens, UniProt P10635); assay: Residual activity of cytochrome P4502D6 at 1 uM
# CYP3A4 [22] = molecular target: T4, CYP3A4 (Homo sapiens, UniProt P08684); assay: Residual activity of cytochrome P4503A4 at 1 uM
# CYP2C9 [23] = molecular target: T2, CYP2C9; assay: Residual activity of cytochrome P450 2C9 at 1 uM
# CYP2D6 [24] = molecular target: T3, CYP2D6; assay: Residual activity of cytochrome P4502D6 at 10 uM
# CYP3A4 [25] = molecular target: T4, CYP3A4; assay: Residual activity of cytochrome P4503A4 at 10 uM
# CYP2D6 [26] = molecular target: T3, CYP2D6; assay: Residual activity of cytochrome P4502D6 at 100 uM
# CYP3A4 [27] = molecular target: T4, CYP3A4; assay: Residual activity of cytochrome P4503A4 at 100 uM
# CYP2C9 [28] = molecular target: T2, CYP2C9; assay: Residual activity of cytochrome P450 2C9 at 100 uM
# [29] = Human immunodeficiency virus 1, CCRF-CEM
# [30] = pooled result: one value given for 5 cell lines, strains, targets or settings
# T4 sequence (P08684 whole entry): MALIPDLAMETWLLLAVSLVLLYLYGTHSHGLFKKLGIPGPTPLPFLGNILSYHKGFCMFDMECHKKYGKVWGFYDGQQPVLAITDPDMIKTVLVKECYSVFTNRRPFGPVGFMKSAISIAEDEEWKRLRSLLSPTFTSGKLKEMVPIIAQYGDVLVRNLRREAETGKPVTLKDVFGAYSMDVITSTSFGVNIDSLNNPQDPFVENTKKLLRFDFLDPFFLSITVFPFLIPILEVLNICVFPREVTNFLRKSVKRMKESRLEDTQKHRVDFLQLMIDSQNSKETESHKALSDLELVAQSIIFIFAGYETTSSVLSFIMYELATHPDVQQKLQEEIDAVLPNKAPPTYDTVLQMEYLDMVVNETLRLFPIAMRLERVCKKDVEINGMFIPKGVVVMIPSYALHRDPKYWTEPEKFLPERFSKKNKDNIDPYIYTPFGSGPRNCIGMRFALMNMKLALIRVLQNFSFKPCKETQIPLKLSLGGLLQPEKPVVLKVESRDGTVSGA
# T3 sequence (P10635 whole entry): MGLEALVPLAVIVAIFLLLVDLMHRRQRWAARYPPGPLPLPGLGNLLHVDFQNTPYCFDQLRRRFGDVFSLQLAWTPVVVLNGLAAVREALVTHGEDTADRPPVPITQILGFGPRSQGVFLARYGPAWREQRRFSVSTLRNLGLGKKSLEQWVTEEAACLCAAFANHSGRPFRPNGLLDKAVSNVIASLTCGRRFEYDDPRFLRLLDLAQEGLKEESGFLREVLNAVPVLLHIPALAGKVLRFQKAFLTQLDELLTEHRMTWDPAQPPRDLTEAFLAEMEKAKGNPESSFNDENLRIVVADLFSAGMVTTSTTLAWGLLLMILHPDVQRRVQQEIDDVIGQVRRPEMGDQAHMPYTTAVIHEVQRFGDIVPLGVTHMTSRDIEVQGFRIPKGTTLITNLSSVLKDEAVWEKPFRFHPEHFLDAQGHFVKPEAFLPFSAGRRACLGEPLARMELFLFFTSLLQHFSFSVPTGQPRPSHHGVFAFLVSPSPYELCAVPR
# T2 sequence (P11712 whole entry): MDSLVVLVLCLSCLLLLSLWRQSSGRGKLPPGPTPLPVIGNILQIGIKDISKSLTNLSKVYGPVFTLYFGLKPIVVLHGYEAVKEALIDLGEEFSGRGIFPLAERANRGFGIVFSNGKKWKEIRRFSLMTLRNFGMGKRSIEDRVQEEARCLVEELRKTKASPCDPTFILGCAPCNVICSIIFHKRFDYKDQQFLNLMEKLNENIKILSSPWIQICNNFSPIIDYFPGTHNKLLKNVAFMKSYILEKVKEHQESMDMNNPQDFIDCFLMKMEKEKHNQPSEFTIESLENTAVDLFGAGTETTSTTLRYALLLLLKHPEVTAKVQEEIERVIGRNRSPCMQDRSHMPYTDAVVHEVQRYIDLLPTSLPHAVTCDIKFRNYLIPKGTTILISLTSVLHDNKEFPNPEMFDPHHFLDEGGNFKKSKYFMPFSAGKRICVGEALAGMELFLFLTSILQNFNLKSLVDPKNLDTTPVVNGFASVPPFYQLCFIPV
compound,measurement,setting,value
Cc1cc(SC2=C(O)OC(CCc3ccc(O)cc3)(C(C)C)CC2=O)c(C(C)(C)C)cc1NS(=O)(=O)c1ccc(C#N)cc1 (stereo not given),CC50,[1],85 µM
same,IC50,[2],0.0022 µM
same,Ki,[3],0.00041 µM
same,EC50,[4]; [29],1.6 µM
Cc1cc(SC2=C(O)OC(CCc3ccccc3)(C(C)C)CC2=O)c(C(C)(C)C)cc1OS(=O)(=O)c1ccc(C#N)cc1 (stereo not given),CC50,[1],25 µM
same,Ki,[3],0.0007 µM
same,EC50,[4]; [29],1.1 µM
Cc1cc(SC2=C(O)OC(CCc3ccc(O)cc3)(C(C)C)CC2=O)c(C(C)(C)C)cc1OS(=O)(=O)c1cccnc1 (stereo not given),Cmax,[5],630 nM
same,CC50,[1],76 µM
same,IC50,[2],0.0035 µM
same,EC50,[4]; [29],1.6 µM
Cc1cc(SC2=C(O)OC(CCc3ccccc3)(C(C)C)CC2=O)c(C(C)(C)C)cc1O (stereo not given),CC50,[1],66 µM
same,Ki,[3],0.0011 µM
same,EC50,[4]; [29],1.8 µM
Cc1cc(SC2=C(O)O[C@](CCc3ccccc3)(C(C)C)CC2=O)c(C(C)(C)C)cc1NS(=O)(=O)c1ccc(C#N)cc1,Cmax,[5],10300 nM
same,half-life,[6],5.7 h
same,AUC,[7],10000 ng·h/mL
same,Cmax,[8],3960 nM
same,CC50,[1],31 µM
same,EC50,[9],0.58 µM
same,EC50,[10],0.12 µM
same,EC50,[11],0.12 µM
same,EC50,[12],0.1 µM
same,EC50,[13],0.11 µM
same,CC50,[14]; [30],55.6 µM
same,Ki,[3],0.0002 µM
same,EC50,[4]; [29],0.22 µM
Cc1cc(SC2=C(O)O[C@@](CCc3ccc(O)cc3)(C(C)C)CC2=O)c(C(C)(C)C)cc1NS(=O)(=O)c1ccc(C(F)(F)F)cn1,CC50,[1],66 µM
same,Ki,[3],0.00954 µM
same,EC50,[4]; [29],18 µM
Cc1cc(SC2=C(O)OC(CCc3ccccc3)(C(C)C)CC2=O)c(C(C)(C)C)cc1NS(=O)(=O)c1ccc(C#N)cc1 (stereo not given),Cmax,[5],2000 nM
same,CC50,[1],66 µM
same,IC50,[2],0.0091 µM
same,EC50,[4]; [29],0.5 µM
Cc1cc(SC2=C(O)OC(CCc3ccc(O)cc3)(C(C)C)CC2=O)c(C(C)(C)C)cc1NS(=O)(=O)c1ccccc1 (stereo not given),CC50,[1],74 µM
same,IC50,[2],0.0018 µM
same,Ki,[3],0.00053 µM
same,EC50,[4]; [29],1.4 µM
CC(C)(C)NC(=O)[C@@H]1C[C@@H]2CCCC[C@@H]2CN1C[C@@H](O)[C@H](Cc1ccccc1)NC(=O)[C@H](CC(N)=O)NC(=O)c1ccc2ccccc2n1,EC50,[15],14.5 µM
same,EC50,[16],19.4 µM
same,EC50,[9],11.1 µM
same,CC50,[17],> 50 µM
same,CC50,[18],> 50 µM
same,CC50,[14],> 50 µM
Cc1cc(SC2=C(O)O[C@](CCc3ccc(O)cc3)(C(C)C)CC2=O)c(C(C)(C)C)cc1N (stereo in doubt; 1S),AUC,[19],46300 ng·h/mL
same,CC50,[1],215 µM
same,EC50,[15],0.74 µM
same,EC50,[16],0.31 µM
same,EC50,[9],0.24 µM
same,EC50,[10],0.2 µM
same,EC50,[11],0.22 µM
same,EC50,[12],0.59 µM
same,EC50,[13],0.25 µM
same,CC50,[17],> 100 µM
same,CC50,[18],> 100 µM
same,CC50,[14]; [30],> 100 µM
same,residual activity at 10 µM,CYP2C9 [20],75.5%
same,residual activity at 1 µM,CYP2D6 [21],105%
same,residual activity at 1 µM,CYP3A4 [22],103%
same,residual activity at 1 µM,CYP2C9 [23],93.2%
same,residual activity at 10 µM,CYP2D6 [24],95%
same,residual activity at 10 µM,CYP3A4 [25],96.8%
same,residual activity at 100 µM,CYP2D6 [26],56.7%
same,residual activity at 100 µM,CYP3A4 [27],41.1%
same,residual activity at 100 µM,CYP2C9 [28],21.6%
same,EC50,[4]; ccrf-cem,0.49 µM
Cc1cc(SC2=C(O)OC(CCc3ccc(O)cc3)(C(C)C)CC2=O)c(C(C)(C)C)cc1NS(=O)(=O)c1cccc(C#N)c1 (stereo not given),CC50,[1],> 100 µM
same,Ki,[3],0.00021 µM
same,EC50,[4]; [29],5.3 µM
Cc1cc(SC2=C(O)O[C@@](CCc3ccccc3)(C(C)C)CC2=O)c(C(C)(C)C)cc1NS(=O)(=O)c1ccc(C(F)(F)F)cn1,CC50,[1],66 µM
same,Ki,[3],0.0064 µM
same,EC50,[4]; [29],5.9 µM
Cc1cc(SC2=C(O)OC(CCc3ccc(O)cc3)(C(C)C)CC2=O)c(C(C)(C)C)cc1OS(=O)(=O)c1ccc(C#N)cc1 (stereo not given),CC50,[1],67 µM
same,IC50,[2],0.0045 µM
same,residual activity at 10 µM,CYP2C9 [20],18.1%
same,residual activity at 1 µM,CYP3A4 [22],79%
same,residual activity at 1 µM,CYP2C9 [23],83.5%
same,residual activity at 10 µM,CYP3A4 [25],34.6%
same,residual activity at 100 µM,CYP3A4 [27],6.86%
same,EC50,[4]; [29],0.6 µM
